Data on 9 molecules can be found in ChEMBL document CHEMBL1122171, “Hypobetalipoproteinemic agents. 3. Variation of the polycyclic portion of 4-(1-adamantyloxy)aniline” (1982).

Holding throughout (type): functional
For assay [1], the system named is Rattus norvegicus. Briefly: Hypobetalipoproteinemic activity was determined in diet-induced hypercholesterolemic rats at a dose of 0.18 (mmol/kg)/day (total cholesterol level was determined). In a few lines:
(§1)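 Cholesterol-cholic acid fed rats given each compound at 50 (mg/kg)/day in 0.25% aqueous methylcellulose vehicle. Serum total cholesterol, heparin precipitating lipoproteins (HPL) and HPL/cholesterol ratio measured. Values expressed as T/C, the treated-group mean divided by the control mean. Significance vs control set at p < 0.05. Food intake and weight gain monitored. Active compounds retested for confirmation.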

Assay [2] deals with Rattus norvegicus. Briefly: Hypobetalipoproteinemic activity was determined in diet-induced hypercholesterolemic rats at a dose of 0.18 (mmol/kg)/day (heparin precipitating lipoproteins level was determined). In short, it runs like this:
as §1

Assay [3] in a line: Ratio of heparin precipitating lipoproteins level to cholesterol level was determined. In short, it runs like this: as §1
For assay [4], the system named is Rattus norvegicus. Description: Hypobetalipoproteinemic activity was determined in diet-induced hypercholesterolemic rats at a dose of 0.17 (mmol/kg)/day (total cholesterol level was determined). In short, it runs like this:
as §1

For assay [5], the system named is Rattus norvegicus. Briefly: Hypobetalipoproteinemic activity was determined in diet-induced hypercholesterolemic rats at a dose of 0.17 (mmol/kg)/day (heparin precipitating lipoproteins level was determined). In a few lines: as §1
Assay [6] has as its system Rattus norvegicus. Description: Hypobetalipoproteinemic activity was determined in diet-induced hypercholesterolemic rats at a dose of 0.19 (mmol/kg)/day (heparin precipitating lipoproteins level was determined). In a few lines: as §1
For assay [7], the system named is Rattus norvegicus. Briefly: Hypobetalipoproteinemic activity was determined in diet-induced hypercholesterolemic rats at a dose of 0.19 (mmol/kg)/day (total cholesterol level was determined). In short, it runs like this: as §1
In assay [8] the test system is Rattus norvegicus. Description: Hypobetalipoproteinemic activity was determined in diet-induced hypercholesterolemic rats at a dose of 0.22 (mmol/kg)/day (total cholesterol level was determined). In a few lines: as §1
The subject of assay [9] is Rattus norvegicus. Description: Hypobetalipoproteinemic activity was determined in diet-induced hypercholesterolemic rats at a dose of 0.22 (mmol/kg)/day (heparin precipitating lipoproteins level was determined). In short, it runs like this: as §1

With `Cl.Nc1ccc(OC23CCCCC2CCCC3)cc1` (stereo in doubt; 14), the T/C is 0.92 in the assay with Rattus norvegicus [1] and 0.89 in the assay with Rattus norvegicus [2].

For `Nc1ccc(OC23CCCCC2CCCC3)cc1` (stereo in doubt; 14), the Ratio in assay [3] was determined as 0.97.

Take `CCCCCCCC(C)(C)Oc1ccc(N)cc1.Cl`: the T/C in the assay on Rattus norvegicus [4] is on record as 0.98; in the assay with Rattus norvegicus [5], 0.84. In addition, in assay [3], the Ratio was found to be 0.86.

Regarding `Nc1ccc(OC23CC4CC5C6CC(CC52)CC3C6C4)cc1`, the T/C in the assay with Rattus norvegicus [4] was 0.53; in the assay on Rattus norvegicus [5], 0.35. Further, the Ratio in assay [3] came out at 0.66.

For the molecule `CCCCCC(C)(C)Oc1ccc(N)cc1.Cl`, the T/C came out at 0.96 in the assay on Rattus norvegicus [6] and 1.02 with Rattus norvegicus [7]. Also, the Ratio in assay [3] was 0.94.

`Cl.Nc1ccc(OC23CCCCC2CCCC3)cc1` (stereo in doubt; 17): the T/C worked out at 1.38 in the assay on Rattus norvegicus [1] and 1.24 with Rattus norvegicus [2].

For `Nc1ccc(OC23CC4C5CC6CC4C(C2)C(C6)C5C3)cc1`, the T/C in the assay on Rattus norvegicus [4] came out at 0.31; in the assay with Rattus norvegicus [5] it was 0.19. Also, the Ratio in assay [3] stood at 0.62.

Take `Nc1ccc(OC23CCCCC2CCCC3)cc1` (stereo in doubt; 17): the Ratio in assay [3] stood at 0.9.

Consider `CCCC(C)(C)Oc1ccc(N)cc1.Cl`, for which the results for the T/C in the assay on Rattus norvegicus [8] and in the assay with Rattus norvegicus [9] were 0.84 and 0.78, respectively. In addition, the Ratio in assay [3] amounted to 0.92.
